According to PMC7194111 (Virology, 2020):
Where two headings read alike, the source gives them in different places. One block for each compound: values may come before it.

What was measured:
Cytotoxicity measurement [1] = format: cell-based; conditions: African green monkey, Vero cells
In short: (§1)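 Cells seeded at 6 × 10^3/well and exposed to a range of test compound concentrations (DMSO stock diluted in medium) for 48 h; controls received equal-volume DMSO. 10% CCK8 reagent added for 1 h, then absorbance read at 450 nm. CC50 taken as the concentration lowering viability by 50%.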

Cytotoxicity measurement [2] = format: cell-based; conditions: human, A549 cells
In short: as §1

Cytotoxicity measurement [3] = format: cell-based; conditions: human, Huh7 cells
In short: as §1

ZIKV [4] = experiment: Anti-ZIKV assay; format: cell-based, Zika virus; conditions: for EC50: Zika virus
In short: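 Cells seeded at 2 × 10^5/well and pretreated 2 h with serial dilutions of test compound (DMSO stock diluted in medium). Infected with ZIKV (Asian strain KU963796) at MOI 0.1 for 2 h, then incubated to 48 hpi at 37 °C, 5% CO2 in DMEM. Cellular vRNA measured by SYBR Green qRT-PCR using the 2^-ΔΔCT method normalized to GAPDH. EC50 is the concentration reducing viral yield by 50%.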

ZIKV [5] = conditions: ref Adcock et al., 2017; cited from earlier work
ZIKV [6] = experiment: Plaque forming assay; format: cell-based, Zika virus
In short: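 Supernatants from ZIKV-infected, compound-treated cultures were put on overnight Vero monolayers (2 × 10^5 cells/well) for 2 h at 37 °C. Inoculum replaced with plaque medium containing 1% methylcellulose. After 7 days, cells fixed and stained with 4% formaldehyde and 0.5% crystal violet.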

ZIKV [7] = experiment: Viral protein by western blotting and immunofluorescence in Vero cells; format: cell-based, Zika virus
In short: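 Vero cells infected with ZIKV at MOI 0.1 and treated with test compound or DMSO. At 48 hpi: fixed in 4% paraformaldehyde (15 min), permeabilized with 0.2% Triton X-100 (5 min), blocked in 5% BSA (30 min). Stained overnight at 4 °C with pan-flavivirus envelope mAb 4G2, then fluorescent secondary for 30 min at RT. Nuclei stained with DAPI; imaged by confocal microscopy.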

ZIKV [8] = experiment: Time-of-addition assay; format: cell-based, Zika virus; conditions: 1 μM, added between -2 and 10 hpi, Vero cells, read at 48 hpi
ZIKV [9] = experiment: Time-of-removal assay; format: cell-based, Zika virus
In short: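 ZIKV-infected Vero cells received 1 μM test compound or DMSO at 6 hpi, with vRNA sampled every 3 h up to 24 hpi. Alternatively, treatment started at 24 hpi, with sampling every 6 h for a further 12 h. vRNA by SYBR Green qRT-PCR normalized to GAPDH. E and NS5 protein by western blot of cell lysates (SDS-PAGE, PVDF, overnight primary antibody at 4 °C, ECL), with GAPDH detected.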

ZIKV [10] = experiment: ZIKV strand specific RNA by qRT-PCR; format: cell-based; conditions: Zika virus, Vero
ZIKV NS5 RdRp = ZIKV NS5 RdRp (Zika virus, UniProt A0A024B7W1); experiment: In vitro RNA polymerase assay; format: biochemical; conditions: recombinant ZIKV NS5, serial dilutions
ZIKV NS5 RdRp, sequence (A0A024B7W1 2521-3423 limits assumed): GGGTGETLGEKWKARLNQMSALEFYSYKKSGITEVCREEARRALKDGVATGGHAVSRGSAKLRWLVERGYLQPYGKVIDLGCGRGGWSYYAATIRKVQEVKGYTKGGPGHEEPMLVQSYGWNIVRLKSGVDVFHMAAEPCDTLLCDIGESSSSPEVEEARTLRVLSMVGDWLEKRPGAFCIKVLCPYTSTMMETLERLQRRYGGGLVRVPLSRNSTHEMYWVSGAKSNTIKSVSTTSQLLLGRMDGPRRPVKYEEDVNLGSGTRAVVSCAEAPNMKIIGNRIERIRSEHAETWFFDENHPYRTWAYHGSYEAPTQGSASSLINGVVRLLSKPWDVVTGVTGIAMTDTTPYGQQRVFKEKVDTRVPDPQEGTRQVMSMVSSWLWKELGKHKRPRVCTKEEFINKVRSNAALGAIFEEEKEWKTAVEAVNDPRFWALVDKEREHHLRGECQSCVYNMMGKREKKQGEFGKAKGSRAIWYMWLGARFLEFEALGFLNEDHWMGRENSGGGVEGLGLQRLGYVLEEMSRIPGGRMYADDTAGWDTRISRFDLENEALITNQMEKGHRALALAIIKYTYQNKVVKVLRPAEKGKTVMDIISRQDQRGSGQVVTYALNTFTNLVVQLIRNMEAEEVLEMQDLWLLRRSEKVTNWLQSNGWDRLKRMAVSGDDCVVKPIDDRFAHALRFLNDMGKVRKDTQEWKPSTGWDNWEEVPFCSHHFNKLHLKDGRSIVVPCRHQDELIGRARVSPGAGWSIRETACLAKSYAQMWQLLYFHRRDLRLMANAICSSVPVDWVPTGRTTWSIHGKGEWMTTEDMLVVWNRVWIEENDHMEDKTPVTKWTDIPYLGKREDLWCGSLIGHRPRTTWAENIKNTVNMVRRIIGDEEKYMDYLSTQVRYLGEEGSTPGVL

ZIKV [11] = experiment: Lethal ZIKV challenge in AG6 mice; format: in vivo
In short: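 AG6 mice aged 4–5 weeks (13–15 g, n = 6/group) were infected with 3.3 × 10^6 PFU ZIKV via footpad. Dosed intragastrically at 1, 5 or 10 mg/kg (DMSO stock in 0.5% carboxymethyl cellulose) or vehicle for 14 days. Survival and body weight tracked to 14 dpi. Retro-orbital blood at 1, 3, 7 dpi: vRNA copies by qRT-PCR against a standard curve. Brain/liver vRNA by RT-qPCR; H&E histology. One-way ANOVA with Dunnett's test.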

[12] = 1 μM added at 6 hpi, after 24 h of viral infection, western blot intensity

- EC50 (ZIKV [4]; A549): 46 nM
- EC50 (ZIKV [4]; Huh-7): 6 nM
- EC50 (ZIKV [4]; Vero): 22 nM
SMILES: Cc1c(-c2ccc(-c3ccccc3F)cc2)nc2ccc(F)cc2c1C(=O)O [Brequinar, reference compound]
- CC50 at 48 h (Cytotoxicity measurement [1]): > 50000 nM
- CC50 at 48 h (Cytotoxicity measurement [2]): > 50000 nM
- CC50 at 48 h (Cytotoxicity measurement [3]): > 50000 nM
- SI (selectivity index) (ZIKV [4]; A549 cells): >1086
- SI (selectivity index) (ZIKV [4]; Huh7 cells): >8333
- SI (selectivity index) (ZIKV [4]; Vero cells): >2272
- EC50 (ZIKV [5]): 80 nM

SMILES: O[C@H]1[C@H]2c3cc4c(cc3CN3CCC(=C[C@@H]1O)[C@H]23)OCO4 [Lycorine]
- CC50 at 48 h (Cytotoxicity measurement [1]): 21000 nM
- CC50 at 48 h (Cytotoxicity measurement [2]): 4290 nM
- CC50 at 48 h (Cytotoxicity measurement [3]): 4400 nM
- SI (selectivity index) (ZIKV [4]; A549 cells): 19.5
- SI (selectivity index) (ZIKV [4]; Huh7 cells): 20
- SI (selectivity index) (ZIKV [4]; Vero cells): 54
- EC50 (ZIKV [4]; A549): 220 nM
- EC50 (ZIKV [4]; Huh-7): 220 nM
- EC50 (ZIKV [4]; Vero): 390 nM
- Inhibition of plaque formation (ZIKV [6]; 0.5 μM): partially
- Inhibition of plaque formation (ZIKV [6]; 5 μM): completely
- ZIKV protein (western blotting) (ZIKV [7]; 0.01 to 10 μM): dose-dependent reduction in the ZIKV protein
- ZIKV envelope biosynthesis (immunofluorescence) (ZIKV [7]; 48 hpi): significantly reduced
- vRNA and viral progeny particle load, time-of-addition (ZIKV [8]): strongest ability to decrease the vRNA and viral progeny particle load
- vRNA synthesis (ZIKV [9]; 1 μM added at 6 hpi, Vero cells, monitored up to 24 hpi): fully abrogated vRNA synthesis
- NS5 protein reduction (ZIKV [9]; [12]): 89%
- Virus E protein reduction (ZIKV [9]; [12]): 52%
- Viral E and NS5 protein reduction (ZIKV [9]; 1 μM added at 24 hpi): no significant difference
- vRNA (ZIKV [9]; 1 μM added at 24 hpi, monitored for additional 12 h): no effect on vRNA
- inhibition at 1 µM (ZIKV [10]; read-out: Inhibition of negative-sense vRNA synthesis): ~95%
- inhibition at 1 µM (ZIKV [10]; read-out: Inhibition of positive-sense vRNA synthesis): ~93%
- RdRp activity (ZIKV NS5 RdRp): directly inhibited RdRp activity in a dose-dependent manner
- Brain histopathology (H&E) (ZIKV [11]; 1 mg/kg): brain tissue lesions were similar to those in the ZIKV group
- Liver histopathology (H&E) (ZIKV [11]; 1 mg/kg): inflammatory response of the cells was obvious
- Reduction of vRNA of brain tissue (ZIKV [11]; 1 mg/kg): not significant difference
- Reduction of vRNA of liver (ZIKV [11]; 1 mg/kg): not significant difference
- Survival rate (ZIKV [11]; 1 mg/kg intragastric, 14 days): 33%
- Brain histopathology (H&E) (ZIKV [11]; 5 mg/kg): significantly reduced the ZIKV-induced inflammatory response
- Reduction of vRNA of brain tissue (ZIKV [11]; 5 mg/kg): about one order of magnitude
- Reduction of vRNA of liver (ZIKV [11]; 5 mg/kg): about one and half order of magnitude, respectively
- Survival rate (ZIKV [11]; 5 mg/kg intragastric, 14 days): 66%
- Brain histopathology (H&E) (ZIKV [11]; 10 mg/kg): significantly reduced the ZIKV-induced inflammatory response
- Reduction of vRNA of brain tissue (ZIKV [11]; 10 mg/kg): about three orders of magnitude
- Survival (protection against ZIKV infection-induced death) (ZIKV [11]; 10 mg/kg intragastric, 14 days, ZIKV group 100% mortality): 83%
- Liver histopathology (H&E) (ZIKV [11]; 10 mg/kg, compared to 5 mg/kg group): significantly reduced liver damage
- vRNA levels in blood versus ZIKV group (ZIKV [11]; 1, 3 and 7 dpi): one order of magnitude lower
- Body weight changes (ZIKV [11]; weight loss from 5 dpi, 0 to 14 dpi): recovered until 9 or 10 dpi
